Measurements published in ChEMBL document CHEMBL3217529, “Carbocyclic 5'-nor "reverse" fleximers. Design, synthesis, and preliminary biological activity” (Medchemcomm, 2011).
pEC50: −log10 of the molar value.

Columns and labels:
Influenza B virus = assay: Antiviral activity against Influenza B virus infected in MDCK cells assessed as inhibition of virus-induced cytopathicity; format: functional, organism-based
[1] = system: Vesicular stomatitis virus; assay: Antiviral activity against Vesicular stomatitis virus infected in human HEL cells assessed as inhibition of virus-induced cytopathicity; format: functional, organism-based
Human alphaherpesvirus 1 [2] = assay: Antiviral activity against Herpes simplex virus type 1 KOS infected in human HEL cells assessed as inhibition of virus-induced cytopathicity; format: functional, organism-based; details: Human alphaherpesvirus 1, KOS
[3] = system: Human immunodeficiency virus 2; assay: Antiviral activity against HIV-2 ROD infected in human CEM cells assessed as inhibition of virus-induced giant cell formation after 4 days by microscopic analysis; format: functional, organism-based; details: Human immunodeficiency virus 2, ISOLATE ROD, CCRF-CEM, 96 h
Procedure, shortened: (§1)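 CEM cells (~3 × 10^5 cells per cm3) were infected with 100 CCID50 of virus per mL and seeded into wells containing compound dilutions. After 4 days at 37 °C, giant cell formation was examined microscopically.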

Punta Toro virus = assay: Antiviral activity against Punta Toro virus infected in African green monkey Vero cells assessed as inhibition of virus-induced cytopathicity; format: functional, organism-based
[4] = Cytotoxicity against African green monkey Vero cells assessed as concentration required to cause microscopically visible alternation of cell morphology; format: cell-based; details: chlorocebus sabaeus
Procedure, shortened: (§2)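 Confluent cultures (MDCK nearly confluent) exposed to 5-fold serial compound dilutions alongside the antiviral assays. MCC is the lowest concentration producing a microscopically visible change in cell morphology.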

Human alphaherpesvirus 3 [5] = assay: Antiviral activity against wild type Varicella-zoster virus Oka infected in human HEL cells assessed as reduction of viral plaque formation after 5 days; format: functional, organism-based; details: Human alphaherpesvirus 3, strain Oka vaccine, 120 h
Procedure, shortened: (§3)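 Confluent HEL cells were inoculated with 20 PFU per well. After 2 h, residual virus was removed and compound dilutions were added, in duplicate.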

[6] = Cytotoxicity against MDCK cells assessed as concentration required to cause microscopically visible alternation of cell morphology; format: cell-based, Canis lupus familiaris; details: dog; procedure, shortened: as §2
[7] = Cytotoxicity against human HEL cells assessed as concentration required to cause microscopically visible alternation of cell morphology; format: cell-based; procedure, shortened: as §2
Vaccinia virus = assay: Antiviral activity against Vaccinia virus infected in human HEL cells assessed as inhibition of virus-induced cytopathicity; format: functional, organism-based; details: Orthopoxvirus vaccinia
[8] = system: Human immunodeficiency virus 1; assay: Antiviral activity against HIV-1 3B infected in human CEM cells assessed as inhibition of virus-induced giant cell formation after 4 days by microscopic analysis; format: functional, organism-based; details: Human immunodeficiency virus 1, 3B, CCRF-CEM, 96 h; procedure, shortened: as §1
[9] = Cytotoxicity against human HeLa cells assessed as concentration required to cause microscopically visible alternation of cell morphology; format: cell-based; procedure, shortened: as §2
Human alphaherpesvirus 3 [10] = assay: Antiviral activity against thymidine kinase-deficient Varicella-zoster virus 07-1 infected in human HEL cells assessed as reduction of viral plaque formation after 5 days; format: functional, organism-based; details: Human alphaherpesvirus 3, 07-1, HEL, 120 h; procedure, shortened: as §3
Human betaherpesvirus 5 [11] = assay: Antiviral activity against human cytomegalovirus Davis infected in human HEL cells assessed as inhibition of virus-induced cytopathicity after 7 days by Giemsa staining-based microscopic analysis; format: functional, organism-based; details: Human betaherpesvirus 5, Davis, 168 h
Procedure, shortened: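 Confluent HEL fibroblasts were infected with 100 PFU per well. After 2 h, residual virus was removed and compound-containing medium was added, in duplicate. At 7 days at 37 °C, cells were ethanol-fixed and Giemsa-stained, and cytopathogenicity was assessed microscopically.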

Human alphaherpesvirus 1 [12] = assay: Antiviral activity against thymidine kinase-deficient Herpes simplex virus type 1 infected in human HEL cells assessed as inhibition of virus-induced cytopathicity; format: functional, organism-based; details: Human alphaherpesvirus 1, HEL
Influenza A virus H3N2 = assay: Antiviral activity against Influenza A virus H3N2 infected in MDCK cells assessed as inhibition of virus-induced cytopathicity; format: functional, organism-based
Coxsackievirus B4 [13] = assay: Antiviral activity against Coxsackievirus B4 infected in human HeLa cells assessed as inhibition of virus-induced cytopathicity; format: functional, organism-based; details: Enterovirus B
Procedure, shortened: (§4)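 Confluent cell monolayers in 96-well plates inoculated with 100 CCID50 of virus alongside 5-fold serial dilutions of compound. Cytopathicity scored once it was complete in untreated infected controls.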

[14] = system: Respiratory syncytial virus; assay: Antiviral activity against Respiratory syncytial virus infected in human HeLa cells assessed as inhibition of virus-induced cytopathicity; format: functional, organism-based
Influenza A virus = assay: Antiviral activity against Influenza A virus H1N1 infected in MDCK cells assessed as inhibition of virus-induced cytopathicity; format: functional, organism-based
Human betaherpesvirus 5 [15] = assay: Antiviral activity against human cytomegalovirus AD169 infected in human HEL cells assessed as inhibition of virus-induced cytopathicity after 7 days by Giemsa staining-based microscopic analysis; format: functional, organism-based; details: Human betaherpesvirus 5, AD169, HEL, 168 h
Procedure, shortened: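 Confluent HEL fibroblasts infected with HCMV AD-169 or Davis at 100 PFU/well for 2 h, then residual virus removed. Medium with graded compound concentrations added, in duplicate. After 7 days at 37 °C, cells ethanol-fixed and Giemsa-stained, and cytopathogenicity read microscopically. EC50 taken from plots of % cytopathogenicity versus concentration.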

Sindbis virus = assay: Antiviral activity against Sindbis virus infected in African green monkey Vero cells assessed as inhibition of virus-induced cytopathicity; format: functional, organism-based
Coxsackievirus B4 [16] = assay: Antiviral activity against Coxsackievirus B4 infected in African green monkey Vero cells assessed as inhibition of virus-induced cytopathicity; format: functional, organism-based; details: Enterovirus B
Human respirovirus 3 = assay: Antiviral activity against Parainfluenza virus 3 infected in African green monkey Vero cells assessed as inhibition of virus-induced cytopathicity; format: functional, organism-based; details: Human respirovirus 3, Vero; procedure, shortened: as §4
[17] = system: Vesicular stomatitis virus; assay: Antiviral activity against Vesicular stomatitis virus infected in human HeLa cells assessed as inhibition of virus-induced cytopathicity; format: functional, organism-based
[18] = system: Mammalian orthoreovirus 1; assay: Antiviral activity against Reovirus 1 infected in African green monkey Vero cells assessed as inhibition of virus-induced cytopathicity; format: functional, cell-based; details: Mammalian orthoreovirus 1, Vero
Human alphaherpesvirus 2 = assay: Antiviral activity against Herpes simplex virus type 2 G infected in human HEL cells assessed as inhibition of virus-induced cytopathicity; format: functional, organism-based; details: Human alphaherpesvirus 2, strain G

Compound | pEC50 (Influenza B virus) | pEC50 [1] | pEC50 (Human alphaherpesvirus 1 [2]) | pEC50 [3] | pEC50 (Punta Toro virus) | MCC [4] | MCC [6] | MCC [7] | pEC50 (Vaccinia virus) | pEC50 [8] | MCC [9] | pEC50 (Human alphaherpesvirus 1 [12]) | pEC50 (Coxsackievirus B4 [13]) | pEC50 [14] | pEC50 (Sindbis virus) | pEC50 (Coxsackievirus B4 [16]) | pEC50 (Human respirovirus 3) | pEC50 [17] | pEC50 [18] | pEC50 (Human alphaherpesvirus 2) | further results
O=c1[nH]c(=O)n(C2C=CC(O)C2)cc1-c1cccs1 (stereo unspecified) | < 6.10 | < 5.40 | < 5.40 | < 5.70 | < 5.40 | 20 µM | 4 µM | ≥ 4 µM | < 5.40 | < 5.70 | 20 µM | < 5.40 | < 5.40 | < 5.40 | < 5.40 | < 5.40 | < 5.40 | 5.40 | < 5.40 | < 5.40 | pEC50 (Human alphaherpesvirus 3 [5]): 5.80; pEC50 (Human alphaherpesvirus 3 [10]): 5.80; pEC50 (Human betaherpesvirus 5 [11]): 5.74; pEC50 (Influenza A virus H3N2): < 6.10; pEC50 (Influenza A virus): < 6.10; pEC50 (Human betaherpesvirus 5 [15]): 5.74
O=c1[nH]c(=O)n(C2C=CC(O)C2)cc1-c1ccco1 (stereo unspecified) |  | < 4.00 | < 4.00 | < 4.00 | 4.70 | > 100 µM |  | > 100 µM | < 4.00 | < 4.00 | > 100 µM | < 4.00 | < 4.00 | < 4.00 |  | < 4.00 | < 4.00 | < 4.00 | 4.00 | < 4.00 | 
O=c1[nH]c(=O)n(C2C=CC(O)C2)cc1-c1cncs1 (stereo unspecified) | < 4.70 | < 4.00 | < 4.00 | < 4.30 | < 4.00 | > 100 µM | 100 µM | ≥ 100 µM | < 4.00 | < 4.30 | > 100 µM | < 4.00 | < 4.00 | < 4.00 | < 4.00 | < 4.00 | < 4.00 | < 4.00 | < 4.00 | < 4.00 | pEC50 (Human alphaherpesvirus 3 [5]): 4.33; pEC50 (Human alphaherpesvirus 3 [10]): 4.33; pEC50 (Human betaherpesvirus 5 [11]): < 4.70; pEC50 (Influenza A virus H3N2): < 4.70; pEC50 (Influenza A virus): < 4.70; pEC50 (Human betaherpesvirus 5 [15]): < 4.70
NC(=O)c1ncn([C@@H]2O[C@H](CO)[C@@H](O)[C@H]2O)n1 [RIBAVIRIN] |  |  | < 3.60 | < 4.30 |  | > 250 µM | > 100 µM | > 250 µM | < 3.60 | < 4.30 | > 250 µM |  |  |  | < 3.60 | < 3.60 |  |  | < 3.60 | < 3.60 | 
